Only some compounds are listed: those with a hit (about 3.3% of all), similar ones and a draw of the others.
SENP6 block: SENP6 protease inhibitors, primary screen, biochemical, luminescence, uHTS; AID 2599, 2010; actives 1.8% (n = 330,000); Recombinant SENP6 catalytic domain, aminoluciferin luminescence; inhibition, % at 10 µM; Sentrin-specific protease 6 (Homo sapiens), Q9GZR1;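 active = inhibition above about 50% at the single tested dose, limit read from the data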
SENP8 block-1: SENP8 protease inhibitors, primary screen, biochemical, luminescence; Sentrin-specific protease 8 (Homo sapiens), Q96LD8; purified SENP8, Z-RLRGG-aminoluciferin cleavage; AID 2540, 2010; actives 1.2% (n = 330,000); inhibition, % at 10 µM; in the data active = inhibition above about 50%
Target sequence (Q96LD8 whole entry, looked up): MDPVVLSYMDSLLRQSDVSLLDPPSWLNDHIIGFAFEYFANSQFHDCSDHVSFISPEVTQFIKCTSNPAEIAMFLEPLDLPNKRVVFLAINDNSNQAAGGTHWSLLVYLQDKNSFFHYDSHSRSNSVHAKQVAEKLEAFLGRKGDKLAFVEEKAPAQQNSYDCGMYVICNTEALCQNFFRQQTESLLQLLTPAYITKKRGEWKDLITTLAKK
SENP1 inh: human SENP1 catalytic domain inhibitors, primary screen, biochemical, FRET, uHTS | Sentrin-specific protease 1 (Homo sapiens), Q9P0U3 | recombinant SENP1 catalytic domain, CyPet-SUMO1-YPet FRET cleavage | inhibition, % at 10 µM | AID 624204, 2012 | actives 0.21% (n = 360,000);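 active = inhibition at least 30% at 10 µM, raw YFP signal under a set limit, fluorescence ratio 0.5 to 1.5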
Target sequence (Q9P0U3 419-644 limits assumed): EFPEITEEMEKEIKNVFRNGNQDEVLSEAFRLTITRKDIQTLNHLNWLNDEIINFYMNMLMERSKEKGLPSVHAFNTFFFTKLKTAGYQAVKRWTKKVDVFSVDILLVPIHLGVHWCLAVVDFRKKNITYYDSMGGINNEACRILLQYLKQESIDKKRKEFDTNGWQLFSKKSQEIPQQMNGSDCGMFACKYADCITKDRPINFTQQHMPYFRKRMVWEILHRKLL
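Assay system – human recombinant His6-tagged SENP1 catalytic domain enzyme · Input – SENP1 enzyme, 20 pM final · Buffer or medium – Tris pH 8 buffer plus EDTA, NaCl, BME, BSA, NP40, catalase · Schedule – 50 min reaction at room temperature · Technique – FRET read of cyan and yellow fluorescence · Control set – no-enzyme wells low, DMSO-plus-enzyme wells high control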
SENP7 inh: SENP7 protease inhibitors, primary screen, biochemical, luminescence, uHTS; recombinant SENP7, Z-RLRGG-aminoluciferin luminescence, 40 min; inhibition, % at 5 µM; actives 1.5% (n = 330,000); AID 434973, 2010;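 active = inhibition above about 50% at the single test dose, limit read from the data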
SENP8 block-2: human SENP8 protease inhibitors, primary screen, biochemical, fluorescence, Nedd8 protein substrate, uHTS; Sentrin-specific protease 8 (Homo sapiens), Q96LD8; recombinant SENP8; inhibition, % at 20 µM; actives 0.64% (n = 360,000); in the data active = inhibition mostly above about 40%, no sharp cut-off; inactive = mostly below about 27%
CendR NRP1 mod: modulators of CendR peptide binding to NRP-1, primary screen, biochemical, fluorescence polarization, uHTS | Neuropilin-1 (Homo sapiens), O14786 | FAM-RPARPAR peptide binding to NRP-1 | inhibition, % at 25 µM | actives 0.85% (n = 360,000) | AID 602438, 2012;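 active = inhibition or corrected inhibition above about 18%, plus a signal ratio from 0.5 to 1.5, limit read from the data, passing the limit was not always enough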
SENP8 conf: SENP8 protease inhibitors, retest, confirmation, biochemical, luminescence, single concentration; shares compounds with SENP7 inh; Recombinant SENP8, Z-RLRGG-aminoluciferin luminescence, 60 min; inhibition, % at 12.5 µM; actives 40% (n = 6,200); AID 488912, 2010;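 active = mean inhibition across replicates above about 50%, limit read from the data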
SENP6 confirm: SENP6 protease inhibitors, confirmation, biochemical, luminescence, single concentration; shares compounds with SENP7 inh; recombinant SENP6, Z-RLRGG-aminoluciferin luminescence; inhibition, % at 12.5 µM; actives 58% (n = 6,200); AID 488915, 2010
SENP7 conf: SENP7 protease inhibitors, retest, confirmation, biochemical, luminescence, single concentration; recombinant SENP7, Z-RLRGG-aminoluciferin luminescence, 40 min; AID 488917, 2010; inhibition, % at 12.5 µM; shares compounds with SENP7 inh; actives 69% (n = 6,200)
Casp3 select: caspase-3 protease inhibitors, confirmation, selectivity assay for SENP inhibitor project, biochemical, single concentration; actives 60% (n = 6,200); purified caspase-3, Z-DEVD-aminoluciferin luminescence, 60 min; inhibition, % at 12.5 µM; shares compounds with SENP7 inh;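 active = mean inhibition above about 50%, limit read from the data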
Target sequence (P42574 28-227 limits assumed): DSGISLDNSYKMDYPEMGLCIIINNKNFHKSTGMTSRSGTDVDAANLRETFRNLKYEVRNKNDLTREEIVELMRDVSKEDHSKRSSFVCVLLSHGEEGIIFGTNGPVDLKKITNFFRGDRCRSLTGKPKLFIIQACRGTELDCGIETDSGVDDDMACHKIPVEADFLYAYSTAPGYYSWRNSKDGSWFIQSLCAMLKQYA
SENP luc ctr: counter-screen for SENP inhibitors: luminescence interference; inhibition, % at 12.5 µM; actives 39% (n = 6,200); Pre-incubated SENP8/Z-RLRGG-aminoluciferin, luciferase luminescence interference; shares compounds with SENP7 inh;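 active = mean inhibition above about 50% when retested at one dose, limit read from the data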
Large screens that a line does not name were inactive (follow-up assays come after a bar, where shown).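 The calls were made as follows, unless noted: active = mean inhibition above about 50% in the one-dose retest (limit read from the data); inactive = the rest.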

O=[N+]([O-])c1ccc2nc(N3CCCC3)sc2c1	none
Cc1cc(NC2CCCC2)n2nc(C)c(-c3ccccc3)c2n1	none
Clc1cc(Cl)c2nc(N3CCCCC3)sc2c1	SENP6 block 67 | SENP8 conf inactive | SENP6 confirm inactive | SENP7 conf inactive | Casp3 select inactive | SENP luc ctr inactive
Cc1ccccc1NC(=O)Nc1ccc2c(c1)CCC2	SENP6 block 70, SENP7 inh 84 | SENP8 conf inactive | SENP6 confirm inactive | SENP7 conf inactive | Casp3 select inactive | SENP luc ctr inactive
COc1ccc(S(=O)(=O)N2CCN(c3ncccn3)CC2)cc1[N+](=O)[O-]	none
CC(=O)Nc1ccc(S(=O)(=O)NCC2(N3CCOCC3)CCCCC2)cc1	none
Cc1ccc(C(=O)Nc2nc3ccc(S(C)(=O)=O)cc3s2)s1	SENP6 block 68.3, SENP8 block-1 50.7 | SENP8 conf inactive | SENP6 confirm 52.7 | SENP7 conf inactive | Casp3 select 62.5 | SENP luc ctr inactive
Cc1ccc(NC(=O)c2ccc3c(c2)OCCO3)cc1C	SENP6 block 91, SENP8 block-1 86, SENP7 inh 92 | SENP8 conf inactive | SENP6 confirm 86 | SENP7 conf 98 | Casp3 select 86 | SENP luc ctr 88
CCCCc1ccc(-c2ccc(C)cc2O)nc1	SENP8 block-1 53.1, SENP7 inh 72.5 | SENP8 conf inactive | SENP6 confirm inactive | SENP7 conf inactive | Casp3 select inactive | SENP luc ctr inactive
COc1ccc(N=CC2=C(O)c3ccccc3C2=O)c(OC)c1	SENP6 block 90.5, SENP8 block-1 94.8, SENP7 inh 99.4, SENP8 block-2 50.1 | SENP8 conf 52.9 | SENP6 confirm 96.4 | SENP7 conf 102.3 | Casp3 select 88.5 | SENP luc ctr inactive
CCOC(=O)N1CCN(C(=O)COc2ccc(S(=O)(=O)NC3CCCCC3)cc2C)CC1	none
Cc1cc(C)c(C(=O)Nc2ccc3c(c2)OCCO3)c(C)c1	none (no result: SENP6 block, SENP8 block-1, SENP7 inh)
CC1(C(=O)NS(=O)(=O)c2cccs2)CCN1C(=O)CC1CC1 (stereo unspecified)	none (no result: SENP6 block, SENP8 block-1, SENP7 inh)
N/C(=N\OC(=O)c1ccc2c(c1)OCO2)c1cccc(Br)c1	SENP6 block 94.7, SENP8 block-1 96.2, SENP7 inh 97.5 | SENP8 conf 96.8 | SENP6 confirm 97.9 | SENP7 conf 102.3 | Casp3 select 96.6 | SENP luc ctr 51.0
COc1cccc(NC(=O)C(=S)NC2CCCCC2)c1	SENP7 inh 51.5 | SENP8 conf 59.2 | SENP6 confirm 65.1 | SENP7 conf 84.4 | Casp3 select inactive | SENP luc ctr inactive
COc1ccc2oc(C(=O)Nc3nnc(C)s3)c(C)c2c1	SENP7 inh 62 | SENP8 conf inactive | SENP6 confirm inactive | SENP7 conf inactive | Casp3 select inactive | SENP luc ctr inactive
CCCN1CCC(NC(=S)Nc2ccc(OC)c(OC)c2)CC1	none
Cc1ccccc1-c1nnc(SC(C)C(=O)NC2CCCC2)o1 (stereo unspecified)	none
CC(/C=N/NC(=O)c1ccccc1F)=C\c1ccccc1	SENP6 block 58 | SENP8 conf inactive | SENP6 confirm inactive | SENP7 conf 70 | Casp3 select 52 | SENP luc ctr 54
Cc1c(C(=O)Nc2ccc3c(c2)OCCO3)cnn1C	none
COc1ccc(S(=O)(=O)NNC(=O)c2cc3cc4ccccc4nc3s2)cc1	none
CCc1ccc(NC(=S)Nc2cccc3cnccc23)cc1	SENP6 block 92, SENP8 block-1 83, SENP7 inh 64 | SENP8 conf inactive | SENP6 confirm inactive | SENP7 conf inactive | Casp3 select inactive | SENP luc ctr inactive
COc1ccccc1-c1nc(-c2ccc(Br)cc2)no1	SENP6 block 71, SENP8 block-1 70 | SENP8 conf inactive | SENP6 confirm inactive | SENP7 conf inactive | Casp3 select inactive | SENP luc ctr inactive
COc1cccc(NC(=O)CN(C)CC(=O)Nc2cccc(C(F)(F)F)c2)c1	none
COc1ccc([C@H]2C[C@H](O)[C@@H](n3cc(COC(=O)c4ccccc4)nn3)CN2C(=O)C2CCCCC2)cc1	none (no result: SENP6 block, SENP8 block-1, SENP7 inh)
CCCS(=O)(=O)NC(=O)C1(C)CCCN(C(=O)CSc2ccccc2)C1 (stereo unspecified)	none (no result: SENP6 block, SENP8 block-1, SENP7 inh)
COc1ccc(NC(=O)c2noc3c2CCC3)cc1	SENP8 block-1 71.5, SENP7 inh 81.1 | SENP8 conf inactive | SENP6 confirm 77.2 | SENP7 conf 93.3 | Casp3 select 90.1 | SENP luc ctr 79.1
O=C(O)CSc1ccn(Cc2ccccc2)c1	none (no result: SENP6 block, SENP8 block-1, SENP7 inh)
O=C(CCCOc1ccc(Cl)cc1Cl)Nc1ccccc1C(=O)O	SENP6 block 85.8, SENP8 block-1 71.1 | SENP8 conf 83.1 | SENP6 confirm 82.4 | SENP7 conf 89.7 | Casp3 select 64.2 | SENP luc ctr 82.5
CC(C)c1ccc(/C=N/NC(=O)c2ccccn2)cc1	SENP6 block 86.0, SENP8 block-1 79.3, SENP7 inh 80.3 | SENP8 conf 71.0 | SENP6 confirm 84.2 | SENP7 conf 97.9 | Casp3 select 89.0 | SENP luc ctr inactive
CC(C)(C)c1ccc(/C=N/N2CCN(c3ccccn3)CC2)cc1	none
Cc1ccc(CNc2nc3ccccc3s2)s1	SENP6 block 85.3, SENP8 block-1 75.8, SENP7 inh 87.3 | SENP8 conf 73.2 | SENP6 confirm 71.5 | SENP7 conf 92.2 | Casp3 select 71.4 | SENP luc ctr inactive
